LMPTP inh – LMPTP (human) inhibition. P24666. inhibition, % at 20 µM. 360,000 tested, 0.22% active. recombinant LMPTP-A, OMFP fluorogenic substrate, fluorescence intensity. AID 651560;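 active = compounds that cut the enzyme signal by at least half of the control window in the single-dose screen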
Target sequence (P24666 whole entry, looked up): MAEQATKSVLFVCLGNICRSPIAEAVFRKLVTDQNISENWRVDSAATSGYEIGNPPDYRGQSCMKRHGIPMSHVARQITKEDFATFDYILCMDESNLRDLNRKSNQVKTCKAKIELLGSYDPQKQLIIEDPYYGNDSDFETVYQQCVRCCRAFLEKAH
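material = LMPTP-A | quantity = 0.625 nM enzyme | reagent = OMFP substrate, 400 µM final | buffer or medium = Bis-Tris pH 6.0, DTT, detergent | detection = endpoint fluorescence intensity from OMFP dephosphorylation | dosing = single 20 µM dose | read-out basis = % inhibition relative to no-enzyme and uninhibited control wells | control set = no-enzyme and uninhibited controls | timing = 50 min at room temperature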
STEP inh – blocks human striatal-enriched tyrosine phosphatase; P54829; recombinant STEP, OMFP fluorogenic substrate, fluorescence; inhibition, % at 20 µM; 360,000 tested, 0.25% active;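 active = inhibition at 20 µM, scaled per plate between control wells, above about 37%, limit read from the data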
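Measure: Control-normalized % inhibition with plate pattern correction | Test system: STEP phosphatase, cell-free reaction | Medium: pH 6.0 Bis-Tris with DTT and Tween 20 | Technique: Fluorescence, 480/540 nm | Times: Reaction 20 min, ambient temperature | Doses: Single compound dose of 20 µM, 1% DMSO final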
Scp1 inh – Scp-1 (human) phosphatase inhibition; 340,000 tested, 0.88% active; AID 493091; Q9GZU7; inhibition, % at 20 µM; Recombinant Scp1, phosphopeptide, malachite green phosphate absorbance;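 active = inhibition above about 50% at 20 µM, limit read from the data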
Target sequence (Q9GZU7 76-261 limits assumed): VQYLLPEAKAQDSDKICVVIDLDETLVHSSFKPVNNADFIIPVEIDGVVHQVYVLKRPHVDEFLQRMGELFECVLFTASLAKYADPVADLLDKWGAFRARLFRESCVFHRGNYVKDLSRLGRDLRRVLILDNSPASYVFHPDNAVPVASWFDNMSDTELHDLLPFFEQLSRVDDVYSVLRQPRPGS
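Test system – truncated SCP-1 phosphatase (76-261aa) · Reagent – Phosphorylated 17-residue peptide substrate · Incubation – 45 min room-temperature reaction, 5 min colour, 30 min stabiliser · Detection – colorimetric phosphate reagent with accelerator and stabiliser, absorbance at 630 nm · Measure – % inhibition at 20 µM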
DNMT1 block – inhibitors of human DNMT1; DNMT1 molecular beacon, Hinp1I cleavage, fluorescence; inhibition (reported as % activation of signal), % at 10 µM; 360,000 tested, 0.83% active; AID 588458; in the data active = inhibition above about 50%
SUMO1-SIM PPI – alters human SUMO1 binding to SIM partners; P63165; SUMO1 binding to a labelled peptide, TR-FRET, 1 h; inhibition, % at 20 µM; 360,000 tested, 0.33% active; AID 602429; in the data active = inhibition above about 37%
Target sequence (P63165 whole entry, looked up): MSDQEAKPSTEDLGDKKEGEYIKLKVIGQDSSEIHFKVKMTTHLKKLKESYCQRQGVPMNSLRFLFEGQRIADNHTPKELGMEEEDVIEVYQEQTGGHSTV
Scp-1 conf – confirmation of human Scp-1 phosphatase inhibitors | 2,500 tested, 61% active | recombinant SCP-1 catalytic domain, phosphate release, malachite green absorbance | AID 540281 | inhibition, % at 20 µM | shares compounds with Scp1 inh;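 active = inhibition of at least 30% at 20 µM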
Scp-1 MG ctr – interferes with malachite green readout, flagging false Scp-1 hits; 2,500 tested, under 10 active; Colorimetric interference counterscreen, malachite green absorbance 630 nm; apparent inhibition (interference), % at 20 µM; shares compounds with Scp1 inh; AID 540313;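 active = inhibition of at least 30% at 20 µM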;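 note: compounds added after enzyme reaction finished so only phosphate colour detection is probed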
Scp1 DSF – Scp-1 (human) binding by thermal shift | 1,500 tested, 25% active | Recombinant SCP1, Sypro Orange thermal shift Tm | shares compounds with Scp1 inh | thermal shift relative to vanadate control, % at 40 µM;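 active = substances whose mean melting-temperature shift, as a percentage of the reference inhibitor's shift, reaches about 5.3%, limit read from the data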
DNMT1 interf DR – counter-screen for DNMT1 inhibitors: spectral interference, dose response. shares compounds with DNMT1 block. molecular beacon fluorescence. IC50, µM. 200 tested, under 10 active
DNMT1 inh conf – DNMT1 inhibition confirmation, single concentration | 2,300 tested, 8% active | AID 602385 | DNMT1 molecular beacon HinP1I cleavage, fluorescence | shares compounds with DNMT1 block | inhibition, % at 10 µM;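 active = average inhibition of at least 30% in the single-concentration confirmation test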
DNMT1 interf – shows spectral interference in the DNMT1 beacon assay; activation (fluorescence interference), % at 10 µM; 2,300 tested, 1% active; shares compounds with DNMT1 block; DNMT1 molecular beacon spectral interference counterscreen, fluorescence 485/520;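 active = activation of at least 30% at 10 µM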;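 note: DNMT1 catalytic domain with a HinP1I cleavage step and a FAM/dabcyl DNA beacon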
STEP inh conf – confirmation of human STEP phosphatase inhibitors | recombinant STEP, OMFP fluorogenic substrate, fluorescence | 520 tested, 32% active | shares compounds with STEP inh | inhibition, % at 20 µM
Each line names hits and unclear results; the compound was inactive in the other large screens (follow-up assays come after a bar, where shown). In the library only some 1.7% were active in any assay of this set; here they are far more common. Unless noted, the rule behind the calls is not given here.

CN(C)c1ccc(C(=O)N2CCC2(C)C(=O)O)cc1 (centres undefined)	none (no result: Scp1 inh)
O=C(CCN1C(=O)c2ccccc2C1=O)NC(=S)Nc1ccccc1Cl	none
O=C(Nc1nc2ccsc2c(=O)s1)c1ccc(Cl)cc1	LMPTP inh 54, STEP inh 96, Scp1 inh 103 | Scp-1 conf 72 | Scp-1 MG ctr inactive | Scp1 DSF inactive | STEP inh conf inactive
O=C(Cn1nnc(-c2ccc(NC(=O)c3ccccc3F)cc2)n1)NCc1ccc(F)cc1	STEP inh 65, Scp1 inh 52, DNMT1 block 77 | Scp-1 conf 68 | Scp-1 MG ctr inactive | Scp1 DSF 8.1 | DNMT1 inh conf inactive | DNMT1 interf inactive | STEP inh conf inactive
CC1=C(C#N)C(Nc2cc(C)ccn2)(C(F)(F)F)C(=O)N1 (centres undefined)	none
Cc1ccc(C(=O)NNC(=O)CSc2nnc3c(n2)[nH]c2ccc(F)cc23)cc1	LMPTP inh 52, STEP inh 56, Scp1 inh 67, DNMT1 block 105 | Scp-1 conf 76 | Scp-1 MG ctr inactive | Scp1 DSF inactive | DNMT1 inh conf inactive | DNMT1 interf inactive | STEP inh conf inactive
COc1cccc(Nc2c(Nc3cccc(OC)c3)c(=O)c2=O)c1	LMPTP inh 78, STEP inh 97, Scp1 inh 92, DNMT1 block 67 | Scp-1 conf 68 | Scp-1 MG ctr inactive | Scp1 DSF inactive | STEP inh conf inactive
CC(=O)c1ccc(S(=O)(=O)Nc2cccc(-n3cnnn3)c2)cc1	STEP inh 97, Scp1 inh 77, DNMT1 block 100 | Scp-1 conf 65 | Scp-1 MG ctr inactive | Scp1 DSF inactive | DNMT1 inh conf inactive | DNMT1 interf inactive | STEP inh conf 99
Cc1nc2cc(-c3ccc(Br)cc3)[nH]n2c(=O)c1Cl	STEP inh 97, Scp1 inh 96 | Scp-1 conf inactive | Scp-1 MG ctr inactive | STEP inh conf inactive
CC(=O)N1CCOc2ccc(S(=O)(=O)NCc3ccc(F)cc3)cc21	STEP inh 73, Scp1 inh 62 | Scp-1 conf 50 | Scp-1 MG ctr inactive | Scp1 DSF inactive | STEP inh conf 30
COc1cc2c(cc1NC(=O)c1cccc([N+](=O)[O-])c1)oc1ccccc12	LMPTP inh 66, STEP inh 84 | STEP inh conf inactive
CCOC(=O)C1=C(C)N=c2s/c(=C\c3ccc(C(=O)O)cc3)c(=O)n2C1c1ccc(F)cc1 (centres undefined)	none
Cc1ccc(NC(=O)CN2C(=O)S/C(=C\c3ccc(OCC(=O)O)c(Br)c3)C2=O)cc1	STEP inh 71, Scp1 inh 72 | Scp-1 conf 58 | Scp-1 MG ctr inactive | Scp1 DSF inactive | STEP inh conf 61
COc1cc(C(=O)Nc2ccc3c(c2)C(=O)c2ccccc2C3=O)cc(OC)c1OC	STEP inh 74, Scp1 inh 88, DNMT1 block 66 | Scp-1 conf 42 | Scp-1 MG ctr inactive | Scp1 DSF inactive | DNMT1 inh conf inactive | DNMT1 interf inactive | STEP inh conf inactive
COc1ccc(Br)cc1CN(C)CC(=O)Nc1ccccc1Cl	none
O=c1cc(-c2ccsc2)oc2cc(-c3ccc4c(c3)OCO4)ccc12	LMPTP inh 68, STEP inh 46, Scp1 inh 68, DNMT1 block 61 | Scp-1 conf 53 | Scp-1 MG ctr inactive | Scp1 DSF inactive | DNMT1 inh conf inactive | DNMT1 interf inactive | STEP inh conf inactive
CCC(=O)Nc1c(C#N)c2nc3ccccc3nc2n1-c1ccccc1C	none
